Assay results as given in ChEMBL document CHEMBL2417506, “Synthesis and antiprotozoal activity of original porphyrin precursors and derivatives” (Eur J Med Chem, 2013).
The source made the active and inactive calls. The calls are words filed in the database; no cut-off is given here.

Tests used:
[1] = Cytotoxicity against Swiss mouse peritoneal macrophages at 20 uM after 5 days by MTT assay; assay type: cell-based, Peritoneal macrophage cell
Method in brief: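 Thioglycolate-elicited peritoneal macrophages from female Swiss mice, 5 × 10^4/well in RPMI 1640 with 10% FCS, 25 mM Hepes and 2 mM L-glutamine. Washed at 4 h to remove fibroblasts. Drug-containing medium added at 48 h, stopped at day 5. Viability read by MTT.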

[2] = tested on: Leishmania donovani; assay: Antileishmanial activity against amastigotes forms of Leishmania donovani MHOM/ET/67/HU3 infected in Swiss mouse peritoneal macrophages at 20 uM after 5 days; assay type: functional, organism-based
Method in brief: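 Peritoneal macrophages from female Swiss mice (18–20 g) infected after 24 h with stationary-phase L. donovani promastigotes at 10 parasites per macrophage. Free promastigotes removed at 18 h, then amastigotes treated. Medium with drug renewed at 48 h, stopped at day 5. Percentage of infected macrophages scored microscopically after Giemsa staining. Run in triplicate.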

[3] = tested on: Leishmania donovani; assay: Antileishmanial activity against promastigote forms of Leishmania donovani MHOM/ET/67/HU3 after 3 days by MTT assay; assay type: functional, organism-based; details: MHOM/ET/67/HU3, 72 h
Method in brief: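 Log-phase promastigotes at 10^6 cells/mL in supplemented M-199. Serial dilutions gave final concentrations of 100 µM to 50 nM, in triplicate. Incubated 3 days at 27 °C, dark, 5% CO2. Viability read by MTT reduction, with Triton X100/HCl lysis and absorbance at 570 nm. IC50 ± SD.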

[4] = tested on: Trypanosoma brucei brucei; assay: Trypanocidal activity against Trypanosoma brucei brucei by drug incubation infectivity test; assay type: functional; details: read-out: MEC
[5] = tested on: Plasmodium falciparum; assay: Antimalarial activity against Plasmodium falciparum 3D7 infected in human O positive erythrocytes assessed as reduction of parasite growth after 24 to 44 hrs by Giemsa staining; assay type: functional, organism-based
Method in brief: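 Sorbitol-synchronized ring-stage 3D7 parasites in O+ erythrocytes (5% v/v suspension, 0.5% parasitemia) exposed to compounds from DMSO stock for 44 h at 37 °C. Growth measured by pLDH ELISA after freeze-thaw hemolysis and by Giemsa thin smears at 24 and 44 h, counting at least 5000 erythrocytes. Expressed as % reduction against medium-only control.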

[6] = tested on: Plasmodium berghei; assay: Antimalarial activity against chloroquine-sensitive Plasmodium berghei NK-173 infected in Swiss albino mouse assessed as quantal survival at 100 mg/kg, ip administered 4 times per day for 3 days measured on day 7; assay type: functional, organism-based; design: dose 100 mg/kg
Method in brief: (§1)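 Female Swiss albino mice (18–20 g) were infected i.v. on day 0 with 10^6 parasitized RBC in 0.2 ml PBS from a donor mouse, in groups of 10. Dosing was i.p. over days 0–3 and stopped if toxicity appeared. Chloroquine control was 100 µmoles/kg. Giemsa tail smears and RBC counts were taken on days 4, 7, 8, 9, 10 and 14. Mice were followed for deaths.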

[7] = tested on: Plasmodium berghei; assay: Antimalarial activity against chloroquine-sensitive Plasmodium berghei NK-173 infected in Swiss albino mouse assessed as quantal survival at 100 mg/kg, ip administered 4 times per day for 3 days measured on day 8; assay type: functional, organism-based; design: dose 100 mg/kg; method in brief: as §1
[8] = tested on: Plasmodium berghei; assay: Antimalarial activity against chloroquine-sensitive Plasmodium berghei NK-173 infected in Swiss albino mouse assessed as host survival at 100 mg/kg, ip administered 4 times per day for 3 days measured on day 30; assay type: functional; details: NK-173, ip, route intraperitoneal; method in brief: as §1
[9] = tested on: Mus musculus; assay: Toxicity in chloroquine-sensitive Plasmodium berghei NK-173 infected Swiss albino mouse assessed as mortality at 100 mg/kg, ip administered 4 times per day for 3 days measured up to 4 days; assay type: organism-based; design: dose 100 mg/kg, route intraperitoneal; details: in vivo; method in brief: as §1
[10] = tested on: Plasmodium berghei; assay: Antimalarial activity against chloroquine-sensitive Plasmodium berghei NK-173 infected in Swiss albino mouse assessed as quantal survival at 100 mg/kg, ip administered 4 times per day for 3 days measured on day 14; assay type: functional, organism-based; design: dose 100 mg/kg; method in brief: as §1
[11] = tested on: Plasmodium berghei; assay: Antimalarial activity against chloroquine-sensitive Plasmodium berghei NK-173 infected in Swiss albino mouse assessed as quantal survival at 100 mg/kg, ip administered 4 times per day for 3 days measured on day 10; assay type: functional, organism-based; design: dose 100 mg/kg; method in brief: as §1
[12] = tested on: Mus musculus; assay: Toxicity in chloroquine-sensitive Plasmodium berghei NK-173 infected Swiss albino mouse assessed as mortality at 51.5 mg/kg, ip administered 4 times per day for 3 days measured up to 4 days; assay type: organism-based; design: dose 51.5 mg/kg, route intraperitoneal; details: in vivo; method in brief: as §1
[13] = tested on: Plasmodium berghei; assay: Antimalarial activity against chloroquine-sensitive Plasmodium berghei NK-173 infected in Swiss albino mouse assessed as quantal survival at 51.5 mg/kg, ip administered 4 times per day for 3 days measured on day 14; assay type: functional, organism-based; design: dose 51.5 mg/kg; method in brief: as §1
[14] = tested on: Plasmodium berghei; assay: Antimalarial activity against chloroquine-sensitive Plasmodium berghei NK-173 infected in Swiss albino mouse assessed as quantal survival at 51.5 mg/kg, ip administered 4 times per day for 3 days measured on day 10; assay type: functional, organism-based; design: dose 51.5 mg/kg; method in brief: as §1
[15] = tested on: Plasmodium berghei; assay: Antimalarial activity against chloroquine-sensitive Plasmodium berghei NK-173 infected in Swiss albino mouse assessed as quantal survival at 51.5 mg/kg, ip administered 4 times per day for 3 days measured on day 9; assay type: functional, organism-based; design: dose 51.5 mg/kg; method in brief: as §1
[16] = tested on: Plasmodium berghei; assay: Antimalarial activity against chloroquine-sensitive Plasmodium berghei NK-173 infected in Swiss albino mouse assessed as quantal survival at 51.5 mg/kg, ip administered 4 times per day for 3 days measured on day 8; assay type: functional, organism-based; design: dose 51.5 mg/kg; method in brief: as §1
[17] = tested on: Plasmodium berghei; assay: Antimalarial activity against chloroquine-sensitive Plasmodium berghei NK-173 infected in Swiss albino mouse assessed as reduction parasitemia at 51.5 mg/kg, ip treated […] by Giemsa staining relative to control; assay type: functional; design: scale not given: the % may be the effect or the level left; details: route intraperitoneal
Method in brief: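 Four-day Peters test in female Swiss albino mice (18–20 g), groups of 10. Infected i.v. on day 0 with 10^6 parasitized RBC in 0.2 ml PBS, then dosed i.p. on days 0–3, stopped if toxicity appeared. Parasitemia read from Giemsa-stained tail-blood smears and reported as % reduction at day 4.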

[18] = tested on: Plasmodium berghei; assay: Antimalarial activity against chloroquine-sensitive Plasmodium berghei NK-173 infected in Swiss albino mouse assessed as quantal survival at 51.5 mg/kg, ip administered 4 times per day for 3 days measured on day 7; assay type: functional, organism-based; design: dose 51.5 mg/kg; method in brief: as §1
[19] = tested on: Plasmodium berghei; assay: Antimalarial activity against chloroquine-sensitive Plasmodium berghei NK-173 infected in Swiss albino mouse assessed as host survival at 51.5 mg/kg, ip administered 4 times per day for 3 days measured on day 30; assay type: functional; details: NK-173, ip, route intraperitoneal; method in brief: as §1

SMILES | CC50 at 120 h [1] | Activity [2] | IC50 [3] | minimal effective concentration [4] | also measured
Fc1c(F)c(F)c(C(c2ccc[nH]2)c2ccc[nH]2)c(F)c1F | > 100 µM | inactive | 44.1 µM | > 100 µM | 
C1=C/C(=C(\c2ccccc2)c2ccc[nH]2)N=C1 | > 100 µM | inactive | 5.23 µM | 25 µM | 
COC(=O)[C@@H]1CCC(=O)N1c1c2nc(c(-c3cc(OC)c(OC)c(OC)c3)c3ccc(cc4nc(c(-c5cc(OC)c(OC)c(OC)c5)c5ccc1[nH]5)C=C4)[nH]3)C=C2 | > 100 µM | inactive | ≥ 100 µM |  | 
C1=Cc2nc1cc1ccc([nH]1)c(-c1ccccc1)c1nc(cc3ccc([nH]3)c2-c2ccccc2)C=C1 | > 100 µM | inactive | ≥ 100 µM | > 100 µM | IC50 [5]: > 20 µM
COC(=O)[C@@H]1CCC(=O)N1c1c2nc(c(-c3cc(OC)c(OC)c(OC)c3)c3ccc([nH]3)c(N3C(=O)CC[C@H]3C(=O)OC)c3nc(c(-c4cc(OC)c(OC)c(OC)c4)c4ccc1[nH]4)C=C3)C=C2 | > 100 µM | inactive | ≥ 100 µM | 100 µM | 
c1ccc(C(c2ccc[nH]2)c2ccc[nH]2)cc1 | > 100 µM | inactive | ≥ 100 µM | > 100 µM | 
Brc1ccccc1C(c1ccc[nH]1)c1ccc[nH]1 | > 100 µM | inactive | 44.7 µM | > 100 µM | 
Clc1cccc(Cl)c1/C(=C1\C=CC=N1)c1ccc[nH]1 | > 100 µM | inactive | 5.55 µM | 12.5 µM | 
COc1cc(/C(=C2\C=CC=N2)c2ccc[nH]2)cc(OC)c1OC | > 100 µM | inactive | 4.71 µM | 25 µM | 
COc1cc(-c2c3nc(cc4ccc([nH]4)c(-c4cc(OC)c(OC)c(OC)c4)c4nc(cc5ccc2[nH]5)C=C4)C=C3)cc(OC)c1OC | > 100 µM | inactive | ≥ 100 µM | > 100 µM | IC50 [5]: > 20 µM
Brc1c2nc(c(-c3ccccc3)c3ccc([nH]3)c(Br)c3nc(c(-c4ccccc4)c4ccc1[nH]4)C=C3)C=C2 | > 100 µM | inactive | ≥ 100 µM | > 100 µM | IC50 [5]: 0.2 µM
Fc1c(F)c(F)c(/C(=C2\C=CC=N2)c2ccc[nH]2)c(F)c1F | > 100 µM | inactive | 3.61 µM | 12.5 µM | 
O=Cc1c2nc(c(-c3cccc(Br)c3)c3ccc(cc4nc(c(-c5cccc(Br)c5)c5ccc1[nH]5)C=C4)[nH]3)C=C2 | > 100 µM | inactive | ≥ 100 µM | > 100 µM | IC50 [5]: > 20 µM
N=C(N)c1ccc(OCCCCCOc2ccc(C(=N)N)cc2)cc1 [PENTAMIDINE] | 26.3 µM |  | 3.1 µM | 5 µM | 
CCCCCCCCCCCCCCCCOP(=O)([O-])OCC[N+](C)(C)C [MILTEFOSINE] | 15.8 µM |  | 4.26 µM |  | 
COc1cc(C(c2ccc[nH]2)c2ccc[nH]2)cc(OC)c1OC | > 100 µM | inactive | ≥ 100 µM | 100 µM | 
Brc1ccccc1/C(=C1\C=CC=N1)c1ccc[nH]1 | > 100 µM | inactive | 5.38 µM | 50 µM | 
O=C1CC[C@@H](C(=O)O)N1 [PIDOLIC ACID] |  |  |  |  | Survival [6]: Active; Survival [7]: Active; survival at 100 mg/kg [8]: 0%; Activity [9]: Non-toxic; Survival [10]: inactive; Survival [11]: inactive
O=C1CCCN1c1c2nc(c(-c3ccccc3)c3ccc([nH]3)c(N3CCCC3=O)c3nc(c(-c4ccccc4)c4ccc1[nH]4)C=C3)C=C2 | > 100 µM | inactive | ≥ 100 µM | > 100 µM | 
O=C1CCCN1c1c2nc(c(-c3ccccc3)c3ccc([nH]3)c(Br)c3nc(c(-c4ccccc4)c4ccc1[nH]4)C=C3)C=C2 | > 100 µM | inactive | 6.37 µM | 6.25 µM | 
O=C1CCC(C(O)(c2ccccc2)c2ccccc2)N1c1c2nc(c(-c3ccccc3)c3ccc([nH]3)c(N3C(=O)CCC3C(O)(c3ccccc3)c3ccccc3)c3nc(c(-c4ccccc4)c4ccc1[nH]4)C=C3)C=C2 (centres undefined) | > 100 µM | inactive | 53 µM | 50 µM | 
CCN(CC)CCCC(C)Nc1ccnc2cc(Cl)ccc12 (centres undefined) [CHLOROQUINE] |  |  |  |  | Activity [12]: Non-toxic; Survival [13]: Active; Survival [14]: Active; Survival [15]: Active; Survival [16]: Active; Activity [17]: 100%; Survival [18]: Active; survival at 51.5 mg/kg [19]: 100%
O=Cc1c2nc(c(-c3ccccc3)c3ccc(cc4nc(c(-c5ccccc5)c5ccc1[nH]5)C=C4)[nH]3)C=C2 | > 100 µM | inactive | ≥ 100 µM | > 100 µM | IC50 [5]: > 20 µM
